Results from ChEMBL document CHEMBL1136003, “2-Amino-3-aroyl-4,5-alkylthiophenes: agonist allosteric enhancers at human A(1) adenosine receptors” (J Med Chem, 2002).

Key:
[1] = target: T1, Adenosine receptor A1 (Homo sapiens) (UniProt P30542); assay: Allosteric enhancer activity score measured by its ability to stabilize the agonist-receptor-G protein ternary complex at a concentration of 100 uM; type: functional
T1 sequence (whole entry): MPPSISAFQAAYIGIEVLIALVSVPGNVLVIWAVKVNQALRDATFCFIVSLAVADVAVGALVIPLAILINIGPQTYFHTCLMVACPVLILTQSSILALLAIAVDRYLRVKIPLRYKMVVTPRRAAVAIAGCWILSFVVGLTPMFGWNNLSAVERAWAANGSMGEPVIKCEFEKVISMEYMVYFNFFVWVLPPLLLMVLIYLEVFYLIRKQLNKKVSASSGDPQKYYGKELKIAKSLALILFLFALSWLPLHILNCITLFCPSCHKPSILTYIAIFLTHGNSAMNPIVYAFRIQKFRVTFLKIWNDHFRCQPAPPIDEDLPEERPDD
Procedure, shortened: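 Candidate enhancer added (100 µM) for 5 min, then dissociation started with 8-cyclopentyltheophylline plus GTPγS. Residual bound agonist after 10 min counted by filtration. Score = 100 × (B − Bo)/(Beq − Bo).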

[2] = target: T1, Adenosine receptor A1 (Homo sapiens); assay: Inhibition of [3H]CPX binding to CHO-K cell membrane expressing human Adenosine A1 receptor; type: cell membranes; design: concentration or dose not given beside the values; conditions: concentration not given here
Procedure, shortened: (§1)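 Triplicate assays with membranes (15 µg protein) from CHO-K cells expressing human A1AR. Buffer was 10 mM HEPES pH 7.4 with 1 mM EDTA, adenosine deaminase 1 u/mL, [3H]CPX (4 nM in membrane aliquot), and enhancer added as 200 µM in 10% DMSO. Footnote gives enhancer at 100 µM. NECA defined nonspecific binding. Incubated 3 h at room temperature, then filtered and counted.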

[3] = target: T1, Adenosine receptor A1 (Homo sapiens); assay: Inhibition of [3H]CPX binding to membrane of CHO-K cells stably expressing human adenosine A1 receptors.; type: cell membranes; design: concentration or dose not given beside the values; conditions: concentration not given here; procedure, shortened: as §1

SMILES: Cc1cccc(C(=O)c2c(N)sc(C)c2C)c1
- AE Score [1]: 18%

SMILES: Nc1sc2c(c1C(=O)c1ccc(F)cc1)CCC2
- AE Score [1]: 22%
- inhibition [2]: 40%

SMILES: Nc1sc2c(c1C(=O)c1ccc(-c3ccccc3)cc1)CCC2
- AE Score [1]: 38%

SMILES: Nc1sc2c(c1C(=O)c1ccc(Cl)cc1)CCCCC2
- AE Score [1]: 65%

SMILES: COc1cccc(C(=O)c2c(N)sc3c2CCCCC3)c1
- AE Score [1]: 99%
- inhibition [3]: 13%

SMILES: Nc1sccc1C(=O)c1cccc(Cl)c1
- AE Score [1]: 0%

SMILES: Nc1sc2c(c1C(=O)c1ccccc1)CCCCC2
- AE Score [1]: 13%
- inhibition [3]: 68%

SMILES: Nc1sc2c(c1C(=O)c1ccc3ccccc3c1)CCCCC2
- AE Score [1]: 75%

SMILES: Nc1sccc1C(=O)c1cccc(Br)c1
- AE Score [1]: 0.2%

SMILES: Nc1sc2c(c1C(=O)c1ccc(F)cc1)CCCCC2
- AE Score [1]: 22%

SMILES: Nc1sc2c(c1C(=O)c1ccc(C3CCCCC3)cc1)CCCCC2
- AE Score [1]: 77%

SMILES: Cc1sc(N)c(C(=O)c2ccccc2)c1C
- AE Score [1]: 9%

SMILES: Cc1sc(N)c(C(=O)c2cccc(Cl)c2)c1C
- AE Score [1]: 14%

SMILES: Cc1sc(C(=O)O)c(C(=O)c2ccccc2)c1C
- AE Score [1]: 0%

SMILES: Nc1sccc1C(=O)c1ccc(Cl)c(Cl)c1
- AE Score [1]: 1.7%

SMILES: Nc1sccc1C(=O)c1ccccc1
- AE Score [1]: 0.2%
- inhibition [2]: 15%

SMILES: Nc1sccc1C(=O)c1ccc(Br)cc1
- AE Score [1]: 0.8%

SMILES: Nc1sc2c(c1C(=O)c1ccc(Br)cc1)CCCCC2
- AE Score [1]: 86%
- inhibition [3]: 7%

SMILES: COc1ccc(C(=O)c2c(N)sc3c2CCCCC3)cc1
- AE Score [1]: 85%

SMILES: N#Cc1ccc(C(=O)c2c(N)sc3c2CCCC3)cc1
- AE Score [1]: 19%
- inhibition [3]: 21%

SMILES: Nc1sc2c(c1C(=O)c1cccc(I)c1)CCCCC2
- AE Score [1]: 86%

SMILES: Cc1ccc(C(=O)c2c(N)sc3c2CCCC3)cc1
- AE Score [1]: 19%
- inhibition [3]: 36%

SMILES: Nc1sccc1C(=O)c1ccc(F)cc1
- AE Score [1]: 0%

SMILES: Nc1sc2c(c1C(=O)c1cccc(Cl)c1)CCCCC2
- AE Score [1]: 65%
- inhibition [3]: 10%

SMILES: Nc1sc2c(c1C(=O)c1ccccc1)CCCC2
- AE Score [1]: 19%
- inhibition [3]: 42%

SMILES: Nc1sc2c(c1C(=O)c1cccc(F)c1)CCCC2
- AE Score [1]: 22%
- inhibition [2]: 35%

SMILES: Nc1sc2c(c1C(=O)c1ccc(Br)cc1)CCCC2
- AE Score [1]: 83%
- inhibition [3]: 61%

SMILES: Cc1sc(N)c(C(=O)c2cccc(Br)c2)c1C
- AE Score [1]: 16%

SMILES: Nc1sccc1C(=O)c1ccc(Cl)cc1
- AE Score [1]: 0%

SMILES: Nc1sccc1C(=O)c1cccc(F)c1
- AE Score [1]: 0%

SMILES: CCOC(=O)c1c(N)sc2c1CCCCC2
- AE Score [1]: 0.3%
- inhibition [3]: 38%

SMILES: CCOC(=O)c1c(N)sc2c1CCCC2
- AE Score [1]: 3.5%
- inhibition [3]: 53%

SMILES: Nc1sc2c(c1C(=O)c1ccc3ccccc3c1)CCC2
- AE Score [1]: 31%
- inhibition [3]: 21%

SMILES: Nc1sc2c(c1C(=O)c1ccc(C3CCCCC3)cc1)CCCC2
- AE Score [1]: 99%
- inhibition [3]: 47%

SMILES: Nc1sc2c(c1C(=O)c1cccc3ccccc13)CCCCC2
- AE Score [1]: 81%

SMILES: Nc1sc2c(c1C(=O)c1ccc(-c3ccccc3)cc1)CCCCC2
- AE Score [1]: 88%

SMILES: Nc1sc2c(c1C(=O)c1ccc(F)cc1)CCCC2
- AE Score [1]: 17%
- inhibition [3]: 56%

SMILES: Cc1cc(C)c(C(=O)c2c(N)sc(C)c2C)c(C)c1
- AE Score [1]: 0%

SMILES: Nc1sc2c(c1C(=O)c1cccc(Cl)c1)CCCC2
- AE Score [1]: 70%
- inhibition [2]: 78%

SMILES: Nc1sc2c(c1C(=O)c1ccc3ccccc3c1)CCCC2
- AE Score [1]: 86%

SMILES: Nc1sc2c(c1C(=O)c1ccc(I)cc1)CCCC2
- AE Score [1]: 86%
- inhibition [3]: 62%

SMILES: Cc1sc(N)c(C(=O)c2ccc(-c3ccccc3)cc2)c1C
- AE Score [1]: 12%

SMILES: Nc1sccc1C(=O)c1ccc2ccccc2c1
- AE Score [1]: 3.2%

SMILES: Nc1sc2c(c1C(=O)c1cccc(Cl)c1)CCC2
- AE Score [1]: 13%
- inhibition [2]: 56%

SMILES: CCOC(=O)c1c(N)sc2c1CCC2
- AE Score [1]: 0.4%
- inhibition [2]: 58%

SMILES: Nc1sc2c(c1C(=O)c1cccc(Br)c1)CCCC2
- AE Score [1]: 49%
- inhibition [2]: 49%

SMILES: Cc1sc(N)c(C(=O)c2cccc(C(F)(F)F)c2)c1C
- AE Score [1]: 19%
- inhibition [2]: 42%

SMILES: Nc1sc2c(c1C(=O)c1ccc(-c3ccccc3)cc1)CCCC2
- AE Score [1]: 33%

SMILES: Nc1sc2c(c1C(=O)c1ccc(I)cc1)CCCCC2
- AE Score [1]: 96%
- inhibition [3]: 9%

SMILES: Nc1sc2c(c1C(=O)c1ccc(Br)cc1)CCC2
- AE Score [1]: 62%
- inhibition [2]: 20%

SMILES: Nc1sc2c(c1C(=O)c1cccc(Br)c1)CCC2
- AE Score [1]: 68%
- inhibition [2]: 36%

SMILES: Nc1sc2c(c1C(=O)c1cccc(F)c1)CCC2
- AE Score [1]: 16%

SMILES: Cc1sc(N)c(C(=O)c2cccc(F)c2)c1C
- AE Score [1]: 0%

SMILES: Cc1sc(C(=O)O)c(C(=O)c2ccc(-c3ccccc3)cc2)c1C
- AE Score [1]: 0%

SMILES: Cc1sc(C(=O)O)c(C(=O)c2cccc(C(F)(F)F)c2)c1C
- AE Score [1]: 0%

SMILES: Nc1sc2c(c1C(=O)c1cccc(Br)c1)CCCCC2
- AE Score [1]: 78%
- inhibition [3]: 7%

SMILES: Nc1sc2c(c1C(=O)c1ccccc1)CCC2
- AE Score [1]: 20%
- inhibition [2]: 56%

SMILES: Nc1sc2c(c1C(=O)c1ccc(Cl)cc1)CCCC2
- AE Score [1]: 68%
- inhibition [3]: 69%

SMILES: Nc1sc2c(c1C(=O)c1ccc(Cl)cc1)CCC2
- AE Score [1]: 70%
